Assay results taken from ChEMBL document CHEMBL1132583, “Design and synthesis of novel amphiphilic dendritic galactosides for selective targeting of liposomes to the hepatic asialoglycoprotein receptor” (J Med Chem, 1999).

What was measured:
Format in all cases: functional, organism-based
Conditions in all cases: Microsome
Mus musculus [1] = organism: Mus musculus; assay: The percent recovery of the addedglycolipid (100 ug) with the liposomes in Mice at 5% w/w of the compound
How it was run: (§1)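 Glycolipid (0–50 μg; 5, 10 or 50% w/w) incubated with sonicated [3H]cholesteryl oleate-labeled egg PC liposomes (100 μg phospholipid) for 30 min at 37 °C. Incorporated and free glycolipid separated by FPLC on Superose-6 or Sephacryl S-1000, PBS pH 7.4 eluent, 50 μL/min. Galactose content of fractions measured by galactose oxidase assay. Recovery is given as percent of added glycolipid eluting with liposomes. Mean ± variation, n = 2.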

Mus musculus [2] = organism: Mus musculus; assay: The percent recovery of the addedglycolipid (100 ug) with the liposomes in Mice at 10% w/w (n = 2); how it was run: as §1
Mus musculus [3] = organism: Mus musculus; assay: The percent recovery of the addedglycolipid (100 ug) with the liposomes in Mice at 5% w/w (n = 2); how it was run: as §1
Mus musculus [4] = organism: Mus musculus; assay: The percent recovery of the addedglycolipid (100 ug) with the liposomes in Mice at 50% w/w (n = 2); how it was run: as §1
Mus musculus [5] = assay: Uptake by the liver liposomes upon intravenous injection in Mice at 50% w/w (n = 2)
How it was run: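 Optional asialofetuin preinjection (50 mg/kg) given 1 min before. Liver lobules and blood sampled over time. At 30 min, liver 3H is expressed as % injected dose, corrected for serum radioactivity. Mean ± variation of two experiments.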

Row | SMILES | Recovery (Mus musculus [1]) [%] | Recovery (Mus musculus [2]) [%] | Recovery (Mus musculus [3]) [%] | Recovery (Mus musculus [4]) [%] | Uptake (Mus musculus [5]) [%]
1 | CCCCCCCC/C=C\CCCCCCCC(=O)O[C@H]1CC[C@@]2(C)C(=CC[C@H]3[C@@H]4CC[C@H](C(C)CCC(=O)NCCCC(=O)NCC(=O)NC(COCCC(=O)NCCCNC(=O)CCCCO[C@@H]5O[C@H](CO)[C@H](O)[C@@H](O)[C@H]5O)(COCCC(=O)NCCCNC(=O)CCCCO[C@@H]5O[C@H](CO)[C@H](O)[C@@H](O)[C@H]5O)COCCC(=O)NCCCNC(=O)CCCCO[C@@H]5O[C@H](CO)[C@H](O)[C@@H](O)[C@H]5O)[C@@]4(C)CC[C@@H]32)C1 (stereo partly specified) | 100 |  |  |  | 
2 | CCCCCCCC/C=C\CCCCCCCC(=O)O[C@H]1CC[C@@]2(C)C(CC[C@H]3[C@@H]4CC[C@H](C(C)CCC(=O)NCCCC(=O)NCC(=O)NC(COCCC(=O)NCCCNC(=O)CCCCO[C@@H]5O[C@H](CO)[C@H](O)[C@@H](O)[C@H]5O)(COCCC(=O)NCCCNC(=O)CCCCO[C@@H]5O[C@H](CO)[C@H](O)[C@@H](O)[C@H]5O)COCCC(=O)NCCCNC(=O)CCCCO[C@@H]5O[C@H](CO)[C@H](O)[C@@H](O)[C@H]5O)[C@@]4(C)CC[C@@H]32)C1 (stereo partly specified) |  | 96.5 | 100 | 59.4 | 83.5
3 | CCCCCCCC/C=C\CCCCCCCC(=O)O[C@H]1CC[C@@]2(C)C(=CC[C@H]3[C@@H]4CC[C@H](C(C)C(=O)NCCCC(=O)NCC(=O)NC(COCCC(=O)NCCCNC(=O)CCCCO[C@@H]5O[C@H](CO)[C@H](O)[C@@H](O)[C@H]5O)(COCCC(=O)NCCCNC(=O)CCCCO[C@@H]5O[C@H](CO)[C@H](O)[C@@H](O)[C@H]5O)COCCC(=O)NCCCNC(=O)CCCCO[C@@H]5O[C@H](CO)[C@H](O)[C@@H](O)[C@H]5O)[C@@]4(C)CC[C@@H]32)C1 (stereo partly specified) | 100 |  |  |  | 
